Data on 6 compounds can be found in ChEMBL document CHEMBL1135935, “Halogenated diazirines as photolabel mimics of the inhaled haloalkane anesthetics” (J Med Chem, 2002).

A short description of assay [1]: Dissociation constant for a single binding site. Put shortly: (§1)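 Bovine serum albumin (10 mg/mL) was pre-equilibrated with ~5 mCi tritiated water in 1 M GdnCl, 0.1 M NaH2PO4 pH 8.5 for ≥18 h at room temperature. Exchange-out ran with compound present. Aliquots were taken at timed intervals over ≥6 h, precipitated in ice-cold 10% TCA, filtered, and counted by scintillation. PFR came from the last 3–5 shared hydrogens. KD was derived from PFr = 1 + ([compound]/KD)^n.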

Assay [2] in a line: (§2) Effective concentration to potentiate GABA responses. Type of assay: functional. Summed up: (§3)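 Stage V–VI Xenopus oocytes were defolliculated with collagenase and injected with 1–2 ng of each subunit cRNA in a 1:1 ratio. They were kept in ND96 with 50 µg/mL gentamicin at 18 °C for 3–5 days. Voltage-clamp recording was done under continuous ND96 superfusion (pH 7.5).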
Assay [3] in a line: Effective concentration for rapid onset of reversible immobility (tadpole) at about 0.1 mM. The assay is classed as functional, frog. Put shortly:
(§4)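 Tadpoles were exposed to compound in pond water and scored for loss of righting reflex over 5 min. They were then moved to fresh pond water and watched for recovery, intermittently for 3 h. EC50 values are estimates within 2-fold.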

Another assay addresses Albumin (Homo sapiens, UniProt P02768). The experiment in a line: Inhibitory concentration bound to tryptophan containing region of Serum albumin in fluorescence quenching. Summed up: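 Increasing compound concentrations were added from stock buffer solutions to ~2 µM human serum albumin, which has a single Trp-214. The cuvette was kept air-free. Excitation was 295 nm with emission scanning at room temperature. Fluorescence maxima were corrected for inner-filter effects, and EC50 and Hill slope were derived.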

A short description of assay [4]: Dissociation constant for a single binding site at 5 mM concentration. Summed up:
as §1

Assay [5] can be described thus: as §2. The assay is classed as functional. Put shortly: as §3
This is another data set of the same source.

Assay [6] in a line: Effective concentration for tadpole immobility after 5 min (slow recovery). Type of assay: functional, frog. To be noted: Amphibia, read-out: ED50 (the source's name). Put shortly:
as §4

Assay [7] can be described thus: Effective concentration for tadpole immobility (less potent). Type of assay: functional, frog. Summed up: as §4

In general, Kd refers to the constant that tells how readily two partners part at equilibrium. The term IC50 denotes the concentration needed to halve the response being measured. A higher IC50 goes with weaker potency in that assay.

Sequence of Albumin (P02768 whole entry): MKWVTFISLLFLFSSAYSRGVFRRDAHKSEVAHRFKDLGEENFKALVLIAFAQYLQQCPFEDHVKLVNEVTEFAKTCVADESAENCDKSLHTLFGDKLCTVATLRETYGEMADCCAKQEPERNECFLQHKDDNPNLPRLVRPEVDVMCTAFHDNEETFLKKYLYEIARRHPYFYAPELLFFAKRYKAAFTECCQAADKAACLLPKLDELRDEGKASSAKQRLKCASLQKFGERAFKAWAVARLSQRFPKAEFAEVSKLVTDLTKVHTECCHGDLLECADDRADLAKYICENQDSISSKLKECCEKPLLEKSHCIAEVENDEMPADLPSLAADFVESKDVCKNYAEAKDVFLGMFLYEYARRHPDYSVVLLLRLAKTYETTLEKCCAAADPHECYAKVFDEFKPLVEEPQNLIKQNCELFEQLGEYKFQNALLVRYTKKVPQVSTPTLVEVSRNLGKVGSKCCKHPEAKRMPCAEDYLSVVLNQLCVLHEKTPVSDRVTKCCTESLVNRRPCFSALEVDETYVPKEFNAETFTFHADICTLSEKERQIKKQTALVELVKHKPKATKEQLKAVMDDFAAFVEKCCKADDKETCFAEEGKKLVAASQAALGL

Consider `FC(F)(C(Cl)Br)C1N=N1` (configuration not stated), for which the Kd in assay [1] was 200 µM. Further, the figures for the EC50 in assay [2] and in assay [3] were 50 µM and 100 µM, respectively. The same compound displayed an IC50 on Albumin of 800 µM.

Regarding `FC(F)(F)C1(Br)N=N1`, the affinity in assay [1], expressed as Kd, was 5600 µM. Also, on Albumin, the IC50 stood at 400 µM.

In assay [4], `[N-]=[N+]=CC(F)(F)F` returned a Kd of 1300 µM. On Albumin, this compound returned an IC50 of 1200 µM.

Compound `FC(F)(F)C(Cl)Br` (configuration not stated) [HALOTHANE] yielded a Kd in assay [1] of 900 µM. Moreover, at Albumin, the IC50 was determined as 2900 µM.

Turning to `FC(Cl)C(F)(F)C1(Br)N=N1` (configuration not stated), in assay [1], the Kd worked out at 600 µM. Further, in assay [5], the ED50 turned out to be 80 µM. Also, in assay [6], the EC50 stood at 300 µM. Also, at Albumin, the IC50 was 700 µM.

On to `FC(Cl)C(F)(F)C1(F)N=N1` (configuration not stated), for which the Kd in assay [1] is 4800 µM. Moreover, the EC50 in assay [7] worked out at 2500 µM. The IC50 against Albumin worked out at 2200 µM.
